We go through 35 molecules from ChEMBL document CHEMBL1150301, “Structure-activity relationship studies on N'-aryl carbohydrazide P2X7 antagonists” (J Med Chem, 2008).

The term IC50 denotes the concentration needed to halve the response being measured. Broadly, the pIC50 is −log10 of the IC50, conventionally taken in molar units. The term AUC denotes concentration integrated over time. For orientation: ED50 means the dose at which the effect has come halfway, by size or by number of responders. The half-life is the time needed for the level to fall by half in the phase considered. The low end stands for rapid decline, the high end for slow decline. As a reminder, the Tmax is the time at which the peak concentration occurs. As a reminder, the bioavailability is dose-corrected exposure relative to a reference, in per cent. As usually defined, the Cmax is the peak of the concentration-time curve.

Series [1] addresses T1, P2X purinoceptor 7 (Rattus norvegicus, UniProt Q64663).
T1 sequence (Q64663 whole entry): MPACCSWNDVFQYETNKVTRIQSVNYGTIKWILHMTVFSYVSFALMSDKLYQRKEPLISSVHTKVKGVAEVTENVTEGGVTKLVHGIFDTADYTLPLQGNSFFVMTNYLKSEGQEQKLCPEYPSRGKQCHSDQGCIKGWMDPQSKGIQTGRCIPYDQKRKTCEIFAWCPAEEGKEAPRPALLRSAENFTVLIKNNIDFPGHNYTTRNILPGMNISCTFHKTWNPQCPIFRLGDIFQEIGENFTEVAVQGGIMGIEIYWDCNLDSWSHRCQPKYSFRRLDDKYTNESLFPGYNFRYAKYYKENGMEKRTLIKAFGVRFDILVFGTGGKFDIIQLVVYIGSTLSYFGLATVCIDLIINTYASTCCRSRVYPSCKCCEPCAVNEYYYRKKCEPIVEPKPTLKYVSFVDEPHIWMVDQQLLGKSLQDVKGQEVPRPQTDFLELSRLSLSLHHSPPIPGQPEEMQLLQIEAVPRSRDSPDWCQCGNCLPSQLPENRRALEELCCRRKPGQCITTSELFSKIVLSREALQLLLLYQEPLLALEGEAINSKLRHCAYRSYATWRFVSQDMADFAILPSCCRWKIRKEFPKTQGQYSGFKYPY
The series is described as follows: Antagonist activity at rat recombinant P2X7 receptor expressed in human 1321N1 cells assessed as benzoyl-ATP-induced calcium flux by FLIPR assay. The class given is functional, cell-based. In outline: (§1)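 The human or rat P2X7 was stably transfected into 1321N1 astrocytoma cells, which lack endogenous P2X function. Cells were loaded with Fluo-4 and given a 5 min antagonist pretreatment before BzATP challenge. Ca2+ flux was read on FLIPR. Results are pIC50 ± SEM, n = 2, or ≥3 where marked.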
Background: Calcium assays in cells follow changes in intracellular calcium, usually with a dye or a luminescent sensor.

The target of series [2] is T2, P2X purinoceptor 7 (Homo sapiens, UniProt Q99572).
T2 sequence (Q99572 whole entry): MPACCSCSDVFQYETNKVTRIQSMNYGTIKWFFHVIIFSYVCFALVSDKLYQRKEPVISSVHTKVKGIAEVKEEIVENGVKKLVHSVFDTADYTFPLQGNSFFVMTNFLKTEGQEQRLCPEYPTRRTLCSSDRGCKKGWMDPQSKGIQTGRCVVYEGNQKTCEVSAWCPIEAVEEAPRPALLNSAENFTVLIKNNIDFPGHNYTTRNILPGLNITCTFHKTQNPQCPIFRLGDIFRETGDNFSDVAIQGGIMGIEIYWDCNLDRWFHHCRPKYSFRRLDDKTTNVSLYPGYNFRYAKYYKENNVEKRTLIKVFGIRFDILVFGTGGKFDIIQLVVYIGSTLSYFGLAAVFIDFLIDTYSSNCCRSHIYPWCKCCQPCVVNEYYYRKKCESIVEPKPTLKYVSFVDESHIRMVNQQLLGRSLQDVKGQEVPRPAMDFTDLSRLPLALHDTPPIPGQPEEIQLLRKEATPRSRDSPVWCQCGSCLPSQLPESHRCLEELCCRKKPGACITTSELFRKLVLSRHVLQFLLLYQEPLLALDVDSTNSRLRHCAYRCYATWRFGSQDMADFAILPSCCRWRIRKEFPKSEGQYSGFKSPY
The series is described as follows: Antagonist activity at human recombinant P2X7 receptor expressed in human 1321N1 cells assessed as benzoyl-ATP-induced calcium flux by FLIPR assay. It counts as functional, cell-based. In short, it runs like this:
as §1

Series [3] has as its target T2, P2X purinoceptor 7. The series is described as follows: Antagonist activity at human recombinant P2X7 receptor expressed in differentiated human THP1 cells assessed as inhibition of benzoyl-ATP-induced IL1-beta release by ELISA. It counts as functional, cell-based, THP-1. In short, it runs like this:
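THP-1 cells were differentiated with LPS and IFNγ. Compound was present while cells were stimulated with BzATP for 30 min. Released IL-1β was quantified by ELISA kit. Results are given as pIC50.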

Series [4] relates to Rattus norvegicus. The series is described as follows: AUC in rat at 5 umol/kg, ip. The class given is ADME, organism-based, Plasma. The conditions noted are these: in vivo. In outline:
(§2)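 Rats were dosed iv or ip at 5 µmol/kg in 10% DMSO/90% PEG. Plasma PK parameters were derived: Vβ, Clp, Cmax, Tmax, AUC, t1/2 and F.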

Series [5] has as its system Rattus norvegicus. Briefly: Reversal of neuropathic pain in ip dosed L5/L6 spinal nerve tight ligation rat model assessed as paw withdrawal threshold. The class given is functional. In short, it runs like this: (§3)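 L5/L6 spinal nerve tight ligation was done 7–14 days before testing. Mechanical allodynia was measured with von Frey filaments before dosing, and rats with threshold <5 g were kept. Rats were retested 30 min after ip dosing at 30–300 µmol/kg. Reversal on the ipsilateral side was expressed relative to the contralateral side, and ED50 was derived.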

Series [6] can be described thus: Half life in rat at 5 umol/kg, iv. The class given is ADME, organism-based. The conditions noted are these: in vivo. In short, it runs like this:
as §2

The nature of series [7]: Volume of distribution at terminal phase in rat at 5 umol/kg, iv. The class given is ADME, organism-based. Particulars: in vivo, read-out: Vbeta. In outline: as §2
Series [8] concerns Rattus norvegicus. Briefly: Tmax in rat at 5 umol/kg, ip. It counts as ADME, organism-based. The conditions noted are these: in vivo. In outline: as §2
A short description of series [9]: Bioavailability in rat at 5 umol/kg, ip. It counts as ADME, organism-based. The conditions noted are these: in vivo. In outline: as §2
The subject of series [10] is Rattus norvegicus. Briefly: Half life in rat at 5 umol/kg, ip. The class given is ADME, organism-based. Particulars: in vivo. In outline:
as §2

The test system of series [11] is Rattus norvegicus. Briefly: Cmax in rat at 5 umol/kg, ip. The class given is ADME, organism-based. Details: dose 5 umol/kg, route intraperitoneal. Particulars: in vivo. In outline:
as §2

The subject of series [12] is Rattus norvegicus. The series is described as follows: Reversal of neuropathic pain in L5/L6 spinal nerve tight ligation rat model assessed as paw withdrawal threshold at 30 to 300 umol/kg, ip relative to contralateral paw. The class given is functional. In outline: as §3
In series [13] the test system is Rattus norvegicus. The series is described as follows: AUC in rat at 5 umol/kg, iv. It counts as ADME, organism-based, Plasma. The conditions noted are these: in vivo. In outline: as §2

Turning to `CC1(C)C2CCC1(C(=O)NNc1cccc3ncccc13)C(=O)C2` (stereo not drawn), the IC50 is 1510 nM in series [1] and 1380 nM in series [2].

Turning to `Cc1ccccc1NNC(=O)C1CCCCC1`, the values for the half-inhibitory concentration (IC50) in series [1] and in series [2] were 245 nM and 174 nM, respectively.

Take `CC1CCC(C)(C(=O)NNc2cccc3ncccc23)C1(C)C` (stereo not drawn): the IC50 in [1] is 123 nM; in series [2] it was 27.5 nM.

Take `O=C(NNc1cccc2ncccc12)C12CC3CC(CC1C3)C2`: the IC50 in series [1] was 52.5 nM; in series [3], 158 nM; in [2] it was 27.5 nM.

Take `Cc1ccccc1NNC(=O)CCC(C)C`: the IC50 in series [1] was 339 nM; in [2], 148 nM.

On to `COc1ccc(C2(C(=O)NNc3cccc4ncccc34)CCCCC2)cc1`, for which the half-inhibitory concentration (IC50) is 51.3 nM in series [1] and 52.5 nM in [2].

`CCC12CC3CC(C1)CC(C(=O)NNc1cccc4ncccc14)(C3)C2`: the 50% inhibitory concentration (IC50) in series [1] is 145 nM; in series [2] it was 22.9 nM.

On to `O=C(NNc1cccc2ncccc12)C1(c2cccc(F)c2)CCCCC1`, for which the results for the IC50 in [1] and in [2] were 257 nM and 141 nM, respectively.

Consider `CC1(C)C(C(=O)NNc2cccc3ncccc23)C1(C)C`, for which the half-inhibitory concentration (IC50) in [1] was 155 nM; in series [2] it was 200 nM.

As for `CCCCCCC(=O)NNc1ccccc1C`, the IC50 is 195 nM in series [1] and 407 nM in [2].

For `Cc1ccccc1NNC(=O)C1CCCCCC1`, the IC50 in series [1] was 49 nM; in [2] it was 33.9 nM.

In the case of `Cc1ccccc1NNC(=O)C1(c2ccccc2)CCCC1`, the concentration for half-maximal inhibition (IC50) was 151 nM in series [1] and 132 nM in series [2].

As to `Cc1ccccc1NNC(=O)C1(C)CCCCC1`, the figures for the half-maximal inhibitory concentration (IC50) in series [1] and in series [2] were 148 nM and 70.8 nM, respectively.

In the case of `O=C(NNc1ccccc1Cl)C12CC3CC(CC(C3)C1)C2`, the IC50 in series [1] is 33.9 nM; in series [2], 11.5 nM.

In the case of `O=C(NNc1ccc(Cl)cc1Cl)C12CC3CC(CC(C3)C1)C2`, in [1] (1321-n1), the pIC50 is over 5. The half-maximal inhibitory concentration (IC50) in [2] is 372 nM.

For `O=C(NNc1cccnc1)C12CC3CC(CC(C3)C1)C2`, the IC50 in [1] was 977 nM; in series [2], 832 nM.

Take `COc1ccc(NNC(=O)C23CC4CC(CC(C4)C2)C3)cc1`: the half-maximal inhibitory concentration (IC50) is 2450 nM in [1] and 977 nM in series [2].

Regarding `Cc1ccc(C)c(NNC(=O)C23CC4CC(CC(C4)C2)C3)c1`, the values for the half-maximal inhibitory concentration (IC50) in [1] and in series [2] were 135 nM and 57.5 nM, respectively.

For `O=C(NNc1cccc2ncccc12)C12CC3CC(CC(C3)C1)C2`, the results for the AUC in series [4] and in series [13] were 390 ng·h/mL and 940 ng·h/mL, respectively. For the same molecule, the ED50 in series [5] amounted to 92 µmol/kg. Moreover, the half-life in series [6] is 24 min. The Vd in series [7] is 0.9 L/kg. In addition, the Tmax in [8] was determined as 30 min. In addition, the IC50 was 44.7 nM in [1], 5.01 nM in series [3] and 10.2 nM in series [2]. The molecule further showed a bioavailability in series [9] of 42%. Further, the t1/2 in series [10] amounted to 36 min. The Cmax in [11] is 440 ng/mL. In addition, the Activity in [12] is reported as 68%.

With `O=C(NNc1cccc(F)c1)C12CC3CC(CC(C3)C1)C2`, the figures for the 50% inhibitory concentration (IC50) in [1] and in [2] were 468 nM and 324 nM, respectively.

`O=C(NNc1ccccc1F)C12CC3CC(CC(C3)C1)C2`: the results for the IC50 in series [1] and in [2] were 204 nM and 39.8 nM, respectively.

For `Cc1ccccc1NNC(=O)CC1CCCCC1`, the concentration for half-maximal inhibition (IC50) was 151 nM in [1] and 38.9 nM in series [2].

For the molecule `O=C(NNc1ccccn1)C12CC3CC(CC(C3)C1)C2`, the values for the IC50 in [1] and in series [2] were 427 nM and 219 nM, respectively.

Regarding `O=C(NNc1cccc2ncccc12)C1(c2ccccc2F)CCCCC1`, the concentration for half-maximal inhibition (IC50) in [1] was 324 nM; in [2], 191 nM.

With `O=C(CC12CC3CC(CC(C3)C1)C2)NNc1cccc2ncccc12`, the IC50 in series [1] is 603 nM; in series [2], 57.5 nM.

Regarding `O=C(NNc1ccc(F)cc1)C12CC3CC(CC(C3)C1)C2`, the half-inhibitory concentration (IC50) in series [1] is 1070 nM; in series [2], 282 nM.

With `Cc1ccccc1NNC(=O)C12CC3CC(CC(C3)C1)C2`, the IC50 in series [1] is 28.2 nM; in series [2] it was 11.7 nM.

Consider `O=C(NNc1ccccc1)C12CC3CC(CC(C3)C1)C2`, for which the half-inhibitory concentration (IC50) in series [1] was 275 nM; in series [2], 110 nM.

As for `O=C(NNc1cccc2ncccc12)C1(c2ccc(F)cc2)CCCCC1`, the concentration for half-maximal inhibition (IC50) in series [1] is 174 nM; in [2], 70.8 nM.

Consider `O=C(NNc1cccc2nc(Cl)ccc12)C12CC3CC(CC(C3)C1)C2`, for which the half-maximal inhibitory concentration (IC50) in series [1] is 174 nM; in series [2], 51.3 nM.

For the molecule `CC1(C(=O)NNc2cccc3ncccc23)CC2C=CC1C2` (stereo not drawn), the figures for the concentration for half-maximal inhibition (IC50) in series [1] and in [2] were 31.6 nM and 18.6 nM, respectively.

As for `O=C(NNc1cccc2ncccc12)C12CC3CC(CC(Cl)(C3)C1)C2`, the figures for the half-inhibitory concentration (IC50) in series [1], in series [3] and in series [2] were 35.5 nM, under 1 nM and 10.2 nM, respectively.

As for `O=C(NNc1cccc(Cl)c1Cl)C12CC3CC(CC(C3)C1)C2`, the figures for the half-inhibitory concentration (IC50) in series [1] and in [2] were 51.3 nM and 34.7 nM, respectively.

Consider `O=C(NNc1cccc2ncccc12)C12CC3CC(CC(O)(C3)C1)C2`, for which the IC50 is 2240 nM in series [1] and 275 nM in series [2].

Take `O=C(NNc1cccc2cnccc12)C12CC3CC(CC(C3)C1)C2`: the IC50 in [1] was 151 nM; in series [2], 33.9 nM.
